Test results: ChEMBL document CHEMBL1828568, “Novel imaging agents for β-amyloid plaque based on the N-benzoylindole core” (Bioorg Med Chem Lett, 2011)

Assays:
Type in all cases: ADME, organism-based
Spleen [1] = assay: Biodistribution in Kunming mouse spleen at 1 uCi, iv after 30 mins by gamma counting; settings: in vivo, 0.5 h
Outline: (§1)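 125I-labeled tracer given intravenously to normal mice. Organs and blood were sampled at 2, 15, 30, 60, 120 and 240 min after injection. Uptake is expressed as % ID/g, averaged over 5 mice ± SD.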

Spleen [2] = assay: Biodistribution in Kunming mouse spleen at 1 uCi, iv after 60 mins by gamma counting; settings: in vivo, 1 h
Outline: (§2)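 Radioiodinated tracers given intravenously to normal mice; organs taken at 2, 15, 30, 60, 120 and 240 min after injection. Uptake expressed as % ID/g, mean ± SD of 5 mice; stomach values carry a table footnote.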

Spleen [3] = assay: Biodistribution in Kunming mouse spleen at 1 uCi, iv after 120 mins by gamma counting; settings: in vivo, 2 h; outline: as §1
Spleen [4] = assay: Biodistribution in Kunming mouse spleen at 1 uCi, iv after 240 mins by gamma counting; settings: in vivo, 4 h; outline: as §1
Lung [5] = assay: Biodistribution in Kunming mouse lung at 1 uCi, iv after 2 mins by gamma counting; settings: in vivo; outline: as §1
Lung [6] = assay: Biodistribution in Kunming mouse lung at 1 uCi, iv after 15 mins by gamma counting; settings: in vivo, 0.25 h; outline: as §1
Lung [7] = assay: Biodistribution in Kunming mouse lung at 1 uCi, iv after 30 mins by gamma counting; settings: in vivo, 0.5 h; outline: as §1
Lung [8] = assay: Biodistribution in Kunming mouse lung at 1 uCi, iv after 60 mins by gamma counting; settings: in vivo, 1 h; outline: as §1
Lung [9] = assay: Biodistribution in Kunming mouse lung at 1 uCi, iv after 120 mins by gamma counting; settings: in vivo, 2 h; outline: as §1
Lung [10] = assay: Biodistribution in Kunming mouse lung at 1 uCi, iv after 240 mins by gamma counting; settings: in vivo, 4 h; outline: as §1
Kidney [11] = assay: Biodistribution in Kunming mouse kidney at 1 uCi, iv after 2 mins by gamma counting; settings: in vivo; outline: as §1
Kidney [12] = assay: Biodistribution in Kunming mouse kidney at 1 uCi, iv after 15 mins by gamma counting; settings: in vivo, 0.25 h; outline: as §1
Kidney [13] = assay: Biodistribution in Kunming mouse kidney at 1 uCi, iv after 30 mins by gamma counting; settings: in vivo, 0.5 h; outline: as §1
Kidney [14] = assay: Biodistribution in Kunming mouse kidney at 1 uCi, iv after 60 mins by gamma counting; settings: in vivo, 1 h; outline: as §1
Kidney [15] = assay: Biodistribution in Kunming mouse kidney at 1 uCi, iv after 120 mins by gamma counting; settings: in vivo, 2 h; outline: as §1
Kidney [16] = assay: Biodistribution in Kunming mouse kidney at 1 uCi, iv after 240 mins by gamma counting; settings: in vivo, 4 h; outline: as §1
Stomach [17] = assay: Biodistribution in Kunming mouse stomach assessed per organ at 1 uCi, iv after 2 mins by gamma counting; settings: in vivo; outline: as §2
Stomach [18] = assay: Biodistribution in Kunming mouse stomach assessed per organ at 1 uCi, iv after 15 mins by gamma counting; settings: in vivo, 0.25 h; outline: as §2
Stomach [19] = assay: Biodistribution in Kunming mouse stomach assessed per organ at 1 uCi, iv after 30 mins by gamma counting; settings: in vivo, 0.5 h; outline: as §2
Stomach [20] = assay: Biodistribution in Kunming mouse stomach assessed per organ at 1 uCi, iv after 60 mins by gamma counting; settings: in vivo, 1 h; outline: as §2
Stomach [21] = assay: Biodistribution in Kunming mouse stomach assessed per organ at 1 uCi, iv after 120 mins by gamma counting; settings: in vivo, 2 h; outline: as §2
Stomach [22] = assay: Biodistribution in Kunming mouse stomach assessed per organ at 1 uCi, iv after 240 mins by gamma counting; settings: in vivo, 4 h; outline: as §2
Muscle tissue [23] = assay: Biodistribution in Kunming mouse muscle at 1 uCi, iv after 2 mins by gamma counting; settings: in vivo; outline: as §1
Muscle tissue [24] = assay: Biodistribution in Kunming mouse muscle at 1 uCi, iv after 15 mins by gamma counting; settings: in vivo, 0.25 h; outline: as §1
Muscle tissue [25] = assay: Biodistribution in Kunming mouse muscle at 1 uCi, iv after 30 mins by gamma counting; settings: in vivo, 0.5 h; outline: as §1
Muscle tissue [26] = assay: Biodistribution in Kunming mouse muscle at 1 uCi, iv after 60 mins by gamma counting; settings: in vivo, 1 h; outline: as §1
Muscle tissue [27] = assay: Biodistribution in Kunming mouse muscle at 1 uCi, iv after 120 mins by gamma counting; settings: in vivo, 2 h; outline: as §1
Muscle tissue [28] = assay: Biodistribution in Kunming mouse muscle at 1 uCi, iv after 240 mins by gamma counting; settings: in vivo, 4 h; outline: as §1

**Q.** How did the Drug uptake (Spleen [1]) turn out when `COc1ccc(/C=C/C(=O)n2ccc3cc([125I])ccc32)cc1` was run?
**A.** 7.12 % ID/g

**Q.** And the Drug uptake (Spleen [2])?
**A.** 7.16 % ID/g

**Q.** What about the Drug uptake (Spleen [3]) of the same compound?
**A.** 6.18 % ID/g

**Q.** What about the Drug uptake (Spleen [4]) of the same compound?
**A.** 4.45 % ID/g

**Q.** What about the Drug uptake (Lung [5]) of the same compound?
**A.** 21.76 % ID/g

**Q.** And the Drug uptake (Lung [6])?
**A.** 11.13 % ID/g

**Q.** And the Drug uptake (Lung [7])?
**A.** 9.05 % ID/g

**Q.** And the Drug uptake (Lung [8])?
**A.** 6.39 % ID/g

**Q.** And the Drug uptake (Lung [9])?
**A.** 4.31 % ID/g

**Q.** What about the Drug uptake (Lung [10]) of the same compound?
**A.** 2.95 % ID/g

**Q.** And the Drug uptake (Kidney [11])?
**A.** 12.01 % ID/g

**Q.** What about the Drug uptake (Kidney [12]) of the same compound?
**A.** 9.31 % ID/g

**Q.** And the Drug uptake (Kidney [13])?
**A.** 8.21 % ID/g

**Q.** What about the Drug uptake (Kidney [14]) of the same compound?
**A.** 5.71 % ID/g

**Q.** What about the Drug uptake (Kidney [15]) of the same compound?
**A.** 4.21 % ID/g

**Q.** What about the Drug uptake (Kidney [16]) of the same compound?
**A.** 4.05 % ID/g

**Q.** And the Drug uptake (Stomach [17])?
**A.** 0.71 %ID

**Q.** And the Drug uptake (Stomach [18])?
**A.** 4.06 %ID

**Q.** And the Drug uptake (Stomach [19])?
**A.** 4.92 %ID

**Q.** What about the Drug uptake (Stomach [20]) of the same compound?
**A.** 5 %ID

**Q.** And the Drug uptake (Stomach [21])?
**A.** 5.31 %ID

**Q.** What about the Drug uptake (Stomach [22]) of the same compound?
**A.** 4.14 %ID

**Q.** And the Drug uptake (Muscle tissue [23])?
**A.** 2.73 % ID/g

**Q.** And the Drug uptake (Muscle tissue [24])?
**A.** 2.62 % ID/g

**Q.** What about the Drug uptake (Muscle tissue [25]) of the same compound?
**A.** 1.63 % ID/g

**Q.** And the Drug uptake (Muscle tissue [26])?
**A.** 1.3 % ID/g

**Q.** What about the Drug uptake (Muscle tissue [27]) of the same compound?
**A.** 0.65 % ID/g

**Q.** What about the Drug uptake (Muscle tissue [28]) of the same compound?
**A.** 0.92 % ID/g
